Data taken from article PMC4229392 (Investigational new drugs, 2014).
Where “and” joins values, the source holds several entries; their conditions need not be identical. Identical values can stand only once. Entries after “also recorded” stand apart in the source; their conditions may differ.

Experiments:
[1] = cited from earlier work
[2] = acidic solution; preclinical evaluations; cited from earlier work
[3] = tested on: AAK inhibition in xenograft models; conditions: cited from earlier work
[4] = tested on: patients with advanced, non-hematologic malignancies
[5] = Urine PK, renal clearance of alisertib; type: in vivo, human
Summary of the method: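 Urine was collected only from patients dosed at 40 mg BID or higher. Samples were taken pre-dose on day 1 and pooled over 0–12 h after the day 7 morning dose of the 7-day oral BID course. Renal clearance was derived from the day 7 collection in 12 patients (10 at 50 mg BID, 2 at 60 mg BID). Quantitation was by LC-MS/MS.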

[6] = tested on: advanced, non-hematologic malignancies; assay: Antitumor activity by RECIST version 1.1; type: in vivo, human
[7] = Plasma pharmacokinetics of alisertib ECT; type: in vivo, human; conditions: for Tmax: human, plasma
Summary of the method: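 Adults with advanced non-haematologic cancers took oral enteric-coated tablets at 10–60 mg BID for 7 days, then 14 days off (21-day cycles). In cycle 1, plasma was sampled within 1 h before the morning dose and at 0.5–12 h post-dose on days 1 and 7. Further samples were taken 12–132 h after the day 7 evening dose. A validated LC-MS/MS assay and non-compartmental analysis were used. Geometric means were reported only for cohorts of at least 2 patients.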

[8] = human, in vivo, 7 days of each 21-day cycle
[9] = steady-state (day 7), ECT, 20 mg BID (n = 3)
[10] = steady-state (day 7), ECT, 40 mg BID (n = 3)
[11] = steady-state (day 7), ECT, 50 mg BID (n = 11)
[12] = steady-state (day 7), ECT, 60 mg BID (n = 2)

For `COc1cc(Nc2ncc3c(n2)-c2ccc(Cl)cc2C(c2c(F)cccc2OC)=NC3)ccc1C(=O)O` [alisertib], the “Estimated relative bioavailability (geometric mean ratio of steady state alisertib AUC0-τ) of ECT in reference to PIC” value ([1]; 40 mg BID for 7 days, n = 14, 90% CI: 74.4–108.8%) is given as 90%, the “Systemic exposures of ECT formulation compared with PIC formulation” value ([1]; relative bioavailability analysis of phase 1 data) is given as “generally similar” and the “Solubility (in words)” value [2] is given as “reduced solubility in acidic solution”. The “Concentration associated with saturating levels of pharmacodynamic (PD) activity” value ([3]; murine xenograft studies) was 1 µM, the “Concentration associated with AAK inhibition and antitumor activity” value ([3]; preclinical xenograft models) was 1 µM and the “Patients with drug-related SAEs in the MTD cohort” value ([4]; 50 mg BID) was 4 patients. The “Patients who died during the first treatment cycle” value ([4]; 50 mg starting dose, not considered related to alisertib) was 2 patients, the “Maximum tolerated dose (MTD)” value ([4]; ECT, × 7 days in a 21-day cycle) was 50 mg BID and the “Patients in whom dose reductions were necessary” value ([4]; human, in vivo) was 21%. The “Patients who discontinued treatment due to AEs” value ([4]; human, in vivo) was 29%, the “Patients with any grade of drug-related central nervous system (CNS) AEs” value ([4]; human, in vivo) was 33% and the “Patients with cycle 1 dose-limiting toxicity (grade 4 febrile neutropenia)” value ([4]; human, in vivo) was 1 of 13. The “Patients with dose reduction for neutropenia” value ([4]; human, in vivo) was 13%, the “Patients with dose reduction for thrombocytopenia” value ([4]; human, in vivo) was 8% and the “Patients with drug-related CNS AE dizziness” value ([4]; human, in vivo) was 2 n. For the same compound, the “Patients with drug-related CNS AE hypersomnia” value ([4]; human, in vivo) was 5 n, the “Patients with drug-related CNS AE memory impairment” value ([4]; human, in vivo) was 3 n and the “Patients with drug-related grade 3 or higher gastrointestinal AEs” value ([4]; human, in vivo) was 25%. For the same compound, the “Patients with drug-related grade 3 or higher hematologic AEs” value ([4]; human, in vivo) was 50%, the “Patients with drug-related neutropenia” value ([4]; human, in vivo) was 50% and the “Patients with treatment-related fatigue” value ([4]; human, in vivo) was 33%. The “Alopecia, all-grade treatment-related AE” value ([4]; human, in vivo, 7 days) was 10 (42) n (%), the “Anemia, all-grade treatment-related AE” value ([4]; human, in vivo, 7 days) was 3 (13) n (%) and the “Decreased appetite, all-grade treatment-related AE” value ([4]; human, in vivo, 7 days) was 5 (21) n (%). The “Diarrhea, all-grade treatment-related AE” value ([4]; human, in vivo, 7 days) was 10 (42) n (%), the “Diarrhea, grade ≥3 treatment-related AE” value ([4]; human, in vivo, 7 days) was 2 (8) n (%) and the “Fatigue, all-grade treatment-related AE” value ([4]; human, in vivo, 7 days) was 8 (33) n (%). The “Fatigue, grade ≥3 treatment-related AE” value ([4]; human, in vivo, 7 days) was 2 (8) n (%), the “Febrile neutropenia, all-grade treatment-related AE” value ([4]; human, in vivo, 7 days) was 3 (13) n (%) and the “Febrile neutropenia, grade ≥3 treatment-related AE” value ([4]; human, in vivo, 7 days) was 3 (13) n (%). For the same compound, the “Hypersomnia, all-grade treatment-related AE” value ([4]; human, in vivo, 7 days) was 5 (21) n (%), the “Leukopenia, grade ≥3 treatment-related AE” value ([4]; human, in vivo, 7 days) was 9 (38) n (%) and the “Memory impairment, all-grade treatment-related AE” value ([4]; human, in vivo, 7 days) was 3 (13) n (%). The “Nausea, grade ≥3 treatment-related AE” value ([4]; human, in vivo, 7 days) was 2 (8) n (%), the “Neutropenia, all-grade treatment-related AE” value ([4]; human, in vivo, 7 days) was 12 (50) n (%) and the “Neutropenia, grade ≥3 treatment-related AE” value ([4]; human, in vivo, 7 days) was 11 (46) n (%). For the same compound, the “Oral candidiasis, all-grade treatment-related AE” value ([4]; human, in vivo, 7 days) was 4 (17) n (%), the “Recommended phase 2 dose (RP2D)” value ([4]; human, in vivo, 7 days) was 50 mg BID and the “Severity of CNS AEs (hypersomnia, memory loss, dizziness)” value ([4]; human, in vivo, 7 days) was 1–2 grade. The “Stomatitis, all-grade treatment-related AE” value ([4]; human, in vivo, 7 days) was 10 (42) n (%), the “Stomatitis, grade ≥3 treatment-related AE” value ([4]; human, in vivo, 7 days) was 2 (8) n (%) and the “Thrombocytopenia, all-grade treatment-related AE” value ([4]; human, in vivo, 7 days) was 4 (17) n (%). The “Vomiting, all-grade treatment-related AE” value ([4]; human, in vivo, 7 days) was 5 (21) n (%), the “Vomiting, grade ≥3 treatment-related AE” value ([4]; human, in vivo, 7 days) was 2 (8) n (%) and the “Leukopenia, all-grade treatment-related AE” value [4, 8] was 10 (42) n (%). The “Nausea, all-grade treatment-related AE” value [4, 8] was 10 (42) n (%), the “Tolerability of dose level” value ([4]; in vivo) was “poorly tolerated” and the “Renal clearance (in words)” value ([5]; in vivo) was “negligible”. For the same compound, the “Renal clearance as share of apparent oral clearance” value ([5]; urine 0 to 12 h postdose day 7, 12 patients (50 and 60 mg BID)) was “less than 0.1%”, the “Patients with stable disease” value ([6]; 16 response-evaluable patients) was “Nine patients achieved stable disease; also recorded: Nine patients had stable disease” and the “Responses by RECIST” value ([6]; 16 response-evaluable patients) was “No responses by RECIST were observed; also recorded: no complete or partial responses by RECIST were observed”. The “Patients completing treatment for symptomatic deterioration” value ([6]; N = 24) was 21%, the “Duration of stable disease, individual patients” value ([6]; censored observations (*)) was 3.98 months and 1.28 months and 5.45 months and 6.93 months and the “Duration of stable disease, individual patients” value ([6]; not censored) was 5.59 months and 2.56 months and 3.48 months and 3.15 months and 8.31 months. The “Overall mean peak/trough ratio” value ([7]; BID dosing, all doses) was 2.2, the “Geometric mean steady-state trough concentration” value ([7]; RP2D of 50 mg BID, ECT) was greater than 1 µM and the Accumulation ratio ([7]; following BID dosing, all doses) was 2.4. It also gave a Tmax ([7]; oral, 40 mg, Median Tmax (range), steady-state (day 7), ECT, 40 mg BID (n = 3)) of 3 h, a Tmax ([7]; oral, 50 mg, Median Tmax (range), steady-state (day 7), ECT, 50 mg BID (n = 11)) of 2.4 h and a Tmax ([7]; oral, 60 mg, Median Tmax (range), steady-state (day 7), ECT, 60 mg BID (n = 2)) of 2.8 h. The Tmax ([7]; po, Overall median Tmax, oral ECT, all doses, range 0–11) was roughly 3 h, the “Dose dependence of systemic exposure” value ([7]; steady-state (day 7), 10–60 mg BID) was “increased with increasing doses” and the “Mean accumulation ratio (SD)” value [7, 9] was 3.0 (1.0). For the same compound, the “Mean peak/trough ratio (SD)” value [7, 9] was 2.1 (0.7), the “Mean accumulation ratio (SD)” value [7, 10] was 2.3 (0.4) and the “Mean peak/trough ratio (SD)” value [7, 10] was 2.3 (1.4). For the same compound, the “Mean accumulation ratio (SD)” value [7, 11] was 2.2 (0.9), the “Mean peak/trough ratio (SD)” value [7, 11] was 2.3 (0.8) and the Mean accumulation ratio [7, 12] was 2.4. The Mean peak/trough ratio [7, 12] was 1.8.
